Source: ChEMBL document CHEMBL4396949, “Anti-cancer potential of novel glycosylated 1,4-substituted triazolylchalcone derivatives” (Bioorg Med Chem Lett, 2019)
Activity calls are given as the source filed them. No cut-off for these calls is given here.

How the values were obtained:
MDA-MB-468 [1] = experiment: Induction of apoptosis in human MDA-MB-468 cells assessed as increase in bax protein expression at 40 to 60 uM by Western blot analysis; format: functional, cell-based
MDA-MB-468 [2] = experiment: Induction of apoptosis in human MDA-MB-468 cells assessed as increase in apoptotic cells incubated for 24 hrs by annexin V-FITC and PI staining based flow cytometric analysis; format: functional, cell-based
In short: (§1)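 Cells treated at 0, 20, 40 and 60 µM for 24 h, stained with Annexin V-FITC/PI and analysed by flow cytometry; apoptotic cell percentage quantified from dot plots.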

MDA-MB-468 [3] = experiment: Induction of apoptosis in human MDA-MB-468 cells assessed as decrease in bcl2 protein expression at 40 to 60 uM by Western blot analysis; format: functional, cell-based
MCF7 [4] = experiment: Induction of apoptosis in human MCF7 cells assessed as increase in apoptotic cells at 60 uM incubated for 24 hrs by annexin V-FITC and PI staining based flow cytometric analysis relative to control; format: functional; in short: as §1
MDA-MB-468 [5] = experiment: Induction of DNA fragmentation in human MDA-MB-468 cells assessed as apoptotic cells at 40 to 60 uM incubated for 12 hrs by DAPI staining based fluorescence microscopic method; format: functional, cell-based
In short: (§2)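 Nuclear morphology by DAPI staining and fluorescence microscopy; apoptotic (fragmented, polynuclear) nuclei counted and expressed as percent apoptotic cells versus untreated control; H2O2 positive control.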

MDA-MB-468 [6] = experiment: Induction of mitochondrial ROS production in human MDA-MB-468 cells at 40 to 60 uM incubated for 24 hrs by MitoSox red dye based fluorescence microscopic method; format: functional, cell-based
In short: (§3)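 MitoSOX Red, a live-cell mitochondria-targeted superoxide probe, after exposure to 40 and 60 µM; read by fluorescence microscopy and spectrophotometric fluorescence intensity; H2O2 positive control.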

MCF7 [7] = experiment: Induction of DNA fragmentation in human MCF7 cells assessed as apoptotic cells at 40 to 60 uM incubated for 12 hrs by DAPI staining based fluorescence microscopic method; format: functional, cell-based; in short: as §2
[8] = Selectivity index, ratio of LD50 for human WI38 cells to LD50 for human MCF7 cells; format: toxicity; conditions: WI38 cells and MCF7 cells, read-out: Selectivity Index
In short: (§4)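 MTT cytotoxicity after exposure to […] in MDA-MB-468, MCF-7 and WI-38 fibroblasts; LD50 determined per line; selectivity index calculated as WI-38 LD50 divided by cancer-cell LD50.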

MDA-MB-468 [9] = experiment: Antiproliferative activity against human MDA-MB-468 cells incubated for 24 hrs by MTT assay; format: functional; conditions: MDA-MB-468, 24 h, read-out: LD50 (the source's name)
In short: (§5)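 Cells exposed to compounds at […]; viability read by MTT assay. LD50 derived from concentration-response. MDA-MB-468: triple-negative (ER-, PR-, HER2-) breast cancer. MCF-7: ER+, PR+, HER2- breast cancer. WI-38: non-cancerous lung fibroblasts. Selectivity index taken as WI-38 LD50 divided by cancer-cell LD50.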

MDA-MB-468 [10] = experiment: Induction of apoptosis in human MDA-MB-468 cells assessed as increase in cleaved caspase-3 protein expression at 40 to 60 uM by Western blot analysis; format: functional, cell-based
[11] = Antiproliferative activity against human WI38 cells incubated for 24 hrs by MTT assay; format: cell-based, WI-38; conditions: read-out: LD50; in short: as §5
MDA-MB-468 [12] = experiment: Induction of DNA fragmentation in human MDA-MB-468 cells assessed as apoptotic cells at 60 uM incubated for 12 hrs by DAPI staining based fluorescence microscopic method relative to control; format: functional; in short: as §2
MCF7 [13] = experiment: Induction of cell cycle arrest in human MCF7 cells assessed as increase in accumulation at sub G1 phase at 60 uM by PI staining based FACS analysis relative to control; format: functional
In short: (§6)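 Cells exposed to 20, 40 and 60 µM; cell cycle distribution by FACS, with sub-G1 population quantified as a measure of apoptosis.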

MDA-MB-468 [14] = experiment: Disruption of mitochondrial membrane potential in human MDA-MB-468 cells assessed as shift of fluorescence from red to green by JC1 staining based fluorescent microscopic method; format: functional, cell-based
In short: (§7)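 JC-1 staining with fluorescence imaging; mitochondrial permeability transition read as a red-to-green shift (fall in red/green ratio), quantified from images; H2O2 as positive control.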

[15] = Selectivity index, ratio of LD50 for human WI38 cells to LD50 for human MDA-MB-468 cells; format: toxicity; conditions: WI38 cells and MDA-MB-468 cells, read-out: Selectivity Index; in short: as §4
MDA-MB-468 [16] = experiment: Induction of cell cycle arrest in human MDA-MB-468 cells assessed as increase in accumulation at sub G1 phase at 60 uM by PI staining based FACS analysis relative to control; format: functional; in short: as §6
MCF7 [17] = experiment: Induction of DNA fragmentation in human MCF7 cells assessed as formation of polynuclear fragmentation at 40 to 60 uM incubated for 12 hrs by DAPI staining based fluorescence microscopic method; format: functional, cell-based; in short: as §2
MCF7 [18] = experiment: Induction of ROS production in human MCF7 cells assessed as increase in green intensity incubated for 12 hrs by DCFDA staining based microscopic analysis; format: functional, cell-based
In short: (§8)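 Cells exposed to 0, 20, 40 and 60 µM for 12 h, then loaded with DCFDA (100 µM) for 30 min; green fluorescence assessed by microscopy with image quantitation, plus spectrophotometric fluorescence intensity; H2O2 positive control.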

MDA-MB-468 [19] = experiment: Induction of apoptosis in human MDA-MB-468 cells assessed as increase in apoptotic cells at 60 uM incubated for 24 hrs by annexin V-FITC and PI staining based flow cytometric analysis relative to control; format: functional; in short: as §1
WI-38 = experiment: Induction of apoptosis in human WI38 cells at 20 to 60 uM incubated for 24 hrs by annexin V-FITC and PI staining based flow cytometric analysis; format: cell-based; conditions: wi-38, 24 h; in short: as §1
MDA-MB-468 [20] = experiment: Induction of DNA fragmentation in human MDA-MB-468 cells assessed as formation of polynuclear fragmentation at 40 to 60 uM incubated for 12 hrs by DAPI staining based fluorescence microscopic method; format: functional, cell-based; in short: as §2
MCF7 [21] = experiment: Induction of mitochondrial ROS production in human MCF7 cells at 40 to 60 uM incubated for 24 hrs by MitoSox red dye based fluorescence microscopic method; format: functional, cell-based; in short: as §3
MCF7 [22] = experiment: Induction of apoptosis in human MCF7 cells assessed as increase in apoptotic cells incubated for 24 hrs by annexin V-FITC and PI staining based flow cytometric analysis; format: functional, cell-based; in short: as §1
MCF7 [23] = experiment: Disruption of mitochondrial membrane potential in human MCF7 cells assessed as shift of fluorescence from red to green by JC1 staining based fluorescent microscopic method; format: functional, cell-based; in short: as §7
MCF7 [24] = experiment: Induction of DNA fragmentation in human MCF7 cells assessed as apoptotic cells at 60 uM incubated for 12 hrs by DAPI staining based fluorescence microscopic method relative to control; format: functional; in short: as §2
MDA-MB-468 [25] = experiment: Induction of ROS production in human MDA-MB-468 cells assessed as increase in green intensity incubated for 12 hrs by DCFDA staining based microscopic analysis; format: functional, cell-based; in short: as §8
MCF7 [26] = experiment: Antiproliferative activity against human MCF7 cells incubated for 24 hrs by MTT assay; format: functional; conditions: MCF7, 24 h, read-out: LD50 (the source's name); in short: as §5

Q: What does the source list for `CN(C)c1ccc(/C=C/C(=O)c2ccc(OCc3cn([C@@H]4O[C@H](CO)[C@@H](O)[C@H](O)[C@H]4O)nn3)cc2)cc1`?
A: Activity (MDA-MB-468 [1]): Active; Activity (MDA-MB-468 [2]): Dose-dependent effect; Activity (MDA-MB-468 [3]): Active; Activity (MCF7 [4]): 63%; Activity (MDA-MB-468 [5]): Active; Activity (MDA-MB-468 [6]): Active; Activity (MCF7 [7]): Active; selectivity ratio [8]: 1.9; CC50 (MDA-MB-468 [9]): 28 µM; Activity (MDA-MB-468 [10]): Active; CC50 at 24 h [11]: 59 µM; Activity (MDA-MB-468 [12]): 72%; Activity (MCF7 [13]): 67%; Activity (MDA-MB-468 [14]): Dose-dependent effect; selectivity ratio [15]: 2.11; Activity (MDA-MB-468 [16]): 62%; Activity (MCF7 [17]): Active; Activity (MCF7 [18]): Dose-dependent effect; Activity (MDA-MB-468 [19]): 60%; Activity (WI-38): Non-Toxic; Activity (MDA-MB-468 [20]): Active; Activity (MCF7 [21]): Active; Activity (MCF7 [22]): Dose-dependent effect; Activity (MCF7 [23]): Dose-dependent effect; Activity (MCF7 [24]): 78%; Activity (MDA-MB-468 [25]): Dose-dependent effect; CC50 (MCF7 [26]): 31 µM
